# Measured values reported in ChEMBL document CHEMBL1156780, “6-(Het)aryl-7-deazapurine ribonucleosides as novel potent cytostatic agents” (J Med Chem, 2010).
# Legend:
# [1] = system: NCI-H23; assay: Cytotoxicity against human NCI-H23 cells after 5 days by SRB assay; format: functional; details: NCI-H23, 120 h
# Outline: (§1)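 Cells seeded in RPMI (colon, breast, lung lines), MEM (Du145) or F12K (PC3) with 10% FBS, 37 °C overnight. Day-zero plates fixed with cold 10% TCA. Compounds added as 5-fold serial dilutions for 5 days. Fixed, stained with 0.057% SRB in 1% acetic acid, dye solubilized in 10 mM Tris pH 10.5, A500 read. Growth % corrected for day-0 OD; GIC₅₀ from sigmoidal fit.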
# [2] = system: PC-3; assay: Cytotoxicity against human PC3 cells after 5 days by SRB assay; format: functional; details: PC-3, 120 h; outline: as §1
# [3] = system: BT-549; assay: Cytotoxicity against human BT549 cells after 5 days by SRB assay; format: functional; details: BT-549, 120 h; outline: as §1
# [4] = system: HCT-15; assay: Cytotoxicity against human HCT15 cells after 5 days by SRB assay; format: functional; details: HCT-15, 120 h; outline: as §1
# [5] = system: CCRF-CEM; assay: Cell cycle arrest in human CCRF-CEM assessed as accumulation at subG1 phase at 5 x GIC50 after 24 hrs by flow cytometry; format: functional
# Outline: (§2)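 Subconfluent CCRF-CEM (5 × 10⁵ cells/mL, RPMI 1640 + 10% FCS, 37 °C CO₂) exposed 24 h at 1× or 5× GIC₅₀, vehicle controls alongside. Cells fixed overnight in 70% ethanol at -20 °C, hypotonic citrate wash, RNase 50 μg/mL, propidium iodide stain, 488 nm flow cytometry. Sub-G1 = particles with PI content below G0/G1 cells. Reported as % of total cells.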
# [6] = system: CCRF-CEM; assay: Inhibition of RNA synthesis in human CCRF-CEM assessed as assessed as BrdU incorporation at 5 x GIC50 after 24 by flow cytometry; format: functional; design: scale not given: the % may be the effect or the level left
# Outline: (§3)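 CCRF-CEM culture as for cell cycle (24 h, 1× or 5× GIC₅₀). Cells pulsed 30 min with 1 mM bromouridine before harvest. Fixed in 1% paraformaldehyde/0.05% NP-40. Stained with anti-BrdU antibody cross-reacting with BrU, then FITC secondary, PI and RNase A. BrU+ cells quantified by 488 nm flow cytometry.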
# [7] = system: CCRF-CEM; assay: Inhibition of DNA synthesis in human CCRF-CEM assessed as assessed as BrdU incorporation at 5 x GIC50 after 24 by flow cytometry; format: functional; design: scale not given: the % may be the effect or the level left
# Outline: (§4)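 Culture as for cell cycle work (CCRF-CEM, 24 h, 1× or 5× GIC₅₀). Pulse with 10 μM BrdU for 30 min before harvest. Fixed in 70% ethanol, DNA denatured in 2 M HCl, neutralized with 0.1 M borax. Stained with anti-BrdU and FITC secondary, plus PI 0.1 mg/mL and RNase A. BrdU+ cells counted by flow cytometry.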
# [8] = system: CCRF-CEM; assay: Inhibition of DNA synthesis in human CCRF-CEM assessed as assessed as BrdU incorporation at 1 x GIC50 after 24 by flow cytometry; format: functional; design: scale not given: the % may be the effect or the level left; outline: as §4
# [9] = system: CCRF-CEM; assay: Cell cycle arrest in human CCRF-CEM assessed as accumulation at G1 phase at 5 x GIC50 after 24 hrs by flow cytometry; format: functional; outline: as §2
# [10] = system: CCRF-CEM; assay: Cell cycle arrest in human CCRF-CEM assessed as accumulation at G2/M phase at 1 x GIC50 after 24 hrs by flow cytometry; format: functional; outline: as §2
# [11] = system: CCRF-CEM; assay: Cell cycle arrest in human CCRF-CEM assessed as accumulation at S phase at 5 x GIC50 after 24 hrs by flow cytometry; format: functional; outline: as §2
# [12] = system: CCRF-CEM; assay: Cell cycle arrest in human CCRF-CEM assessed as accumulation at subG1 phase at 1 x GIC50 after 24 hrs by flow cytometry; format: functional; outline: as §2
# [13] = system: CCRF-CEM; assay: Inhibition of DNA synthesis in human CCRF-CEM assessed as assessed as BrdU incorporation after 24 by flow cytometry; format: functional
# [14] = system: CCRF-CEM; assay: Cell cycle arrest in human CCRF-CEM assessed as accumulation at G2/M phase at 5 x GIC50 after 24 hrs by flow cytometry; format: functional; outline: as §2
# [15] = system: CCRF-CEM; assay: Cell cycle arrest in human CCRF-CEM assessed as accumulation at G1 phase at 1 x GIC50 after 24 hrs by flow cytometry; format: functional; outline: as §2
# [16] = system: CCRF-CEM; assay: Antimitotic activity in human CCRF-CEM cells assessed as decrease in mitotic histone H3 at 1 x GIC50; format: functional; design: scale not given: the % may be the effect or the level left
# Outline: (§5)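 CCRF-CEM cells seeded subconfluent at 5 × 10⁵ cells/mL in RPMI 1640 with 10% FCS, 10 mM glutamine, penicillin/streptomycin, 37 °C humidified CO₂. Exposed 24 h at 1× or 5× GIC₅₀; vehicle controls harvested at 24 h. Ethanol-fixed cells labelled with anti-phospho-histone H3 Ser10 and mitotic cells counted by flow cytometry as % of total population.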
# [17] = system: CCRF-CEM; assay: Cell cycle arrest in human CCRF-CEM assessed as accumulation at S phase at 1 x GIC50 after 24 hrs by flow cytometry; format: functional; outline: as §2
# [18] = system: CCRF-CEM; assay: Inhibition of RNA synthesis in human CCRF-CEM assessed as assessed as BrdU incorporation at 1 x GIC50 after 24 by flow cytometry; format: functional; design: scale not given: the % may be the effect or the level left; outline: as §3
# [19] = system: CCRF-CEM; assay: Inhibition of RNA synthesis in human CCRF-CEM assessed as assessed as BrdU incorporation after 24 by flow cytometry; format: functional
# [20] = system: CCRF-CEM; assay: Antimitotic activity in human CCRF-CEM cells assessed as decrease in mitotic histone H3 at 5 x GIC50; format: functional; design: scale not given: the % may be the effect or the level left; outline: as §5
# [21] = system: DU-145; assay: Cytostatic activity against human DU145 cells after 5 days by SRB assay; format: functional; details: DU-145, 120 h; outline: as §1
# [22] = system: A549; assay: Cytostatic activity against human A549 cells after 5 days by SRB assay; format: functional; details: A549, 120 h; outline: as §1
# [23] = Cytostatic activity against human Hs578 cells after 5 days by SRB assay; format: functional; details: Hs578, 120 h; outline: as §1
# [24] = system: CCRF-CEM; assay: Cytotoxicity against human CCRF-CEM cells after 3 days by XTT assay; format: functional, cell-based; details: 72 h
# Outline: (§6)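 Cell viability of CCRF-CEM, HL60 and HeLa cells measured by XTT assay after 72 h incubation with compounds. IC₅₀ taken as mean of 2–4 independent experiments.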
# [25] = Cytotoxicity against human HeLaS3 cells after 3 days by XTT assay; format: functional, cell-based; details: HeLa S3, 72 h
# [26] = system: HCT-116; assay: Cytostatic activity against human HCT116 cells after 5 days by SRB assay; format: functional; details: HCT-116, 120 h; outline: as §1
# [27] = system: HL-60; assay: Cytotoxicity against human HL60 cells after 3 days by XTT assay; format: functional, cell-based; details: HL-60, 72 h; outline: as §6
structure (smiles),measurement,setting,value
Nc1nc(Cl)nc2c1ncn2[C@@H]1O[C@H](CO)[C@@H](O)[C@@H]1F [CLOFARABINE],GI50,[1],40 nM
same,GI50,[2],63 nM
same,GI50,[3],65 nM
same,GI50,[4],180 nM
Nc1nc(Cl)nc2c1ncn2[C@H]1C[C@H](O)[C@@H](CO)O1 [CLADRIBINE],Activity,[5],61.5%
same,Activity,[6],41.3%
same,Activity,[7],13%
same,Activity,[8],32.1%
same,Activity,[9],61.6%
same,Activity,[10],1.9%
same,Activity,[11],30.8%
same,Activity,[12],48%
same,inhibition (INH),[13],9.54%
same,Activity,[14],7.6%
same,Activity,[15],73.2%
same,Activity,[16],0.85%
same,Activity,[17],24.9%
same,Activity,[18],46.2%
same,inhibition (INH),[19],44.77%
same,Activity,[20],0.44%
OC[C@H]1O[C@@H](n2cc(F)c3c(-c4cccs4)ncnc32)[C@H](O)[C@@H]1O,Activity,[5],43.4%
same,GI50,[21],9 nM
same,Activity,[6],5.7%
same,Activity,[7],47%
same,GI50,[22],61 nM
same,GI50,[1],1500 nM
same,Activity,[8],56.2%
same,Activity,[9],40.4%
same,GI50,[23],130 nM
same,Activity,[10],9.3%
same,IC50,[24],270 nM
same,IC50,[25],4.3 µM
same,GI50,[2],90 nM
same,Activity,[11],50.5%
same,GI50,[26],9 nM
same,Activity,[12],17.1%
same,GI50,[3],81 nM
same,Activity,[14],9.1%
same,Activity,[15],43.9%
same,Activity,[16],0.85%
same,Activity,[17],46.7%
same,GI50,[4],18 nM
same,IC50,[27],4300 nM
same,Activity,[18],28.4%
same,Activity,[20],0.47%
Nc1ccn([C@@H]2O[C@H](CO)[C@@H](O)C2(F)F)c(=O)n1 [GEMCITABINE],Activity,[5],54%
same,Activity,[6],44.8%
same,Activity,[7],9.5%
same,GI50,[1],2 nM
same,Activity,[8],56.7%
same,Activity,[9],67.1%
same,Activity,[10],0.6%
same,GI50,[2],6 nM
same,Activity,[11],30.5%
same,Activity,[12],24.1%
same,GI50,[3],4 nM
same,Activity,[14],2.3%
same,Activity,[15],27.1%
same,Activity,[16],0.78%
same,Activity,[17],72.3%
same,GI50,[4],3 nM
same,Activity,[18],54.7%
same,Activity,[20],0.53%
OC[C@H]1O[C@@H](n2ccc3c(-c4ccoc4)ncnc32)[C@H](O)[C@@H]1O,Activity,[5],61.2%
same,GI50,[21],36 nM
same,Activity,[6],7.2%
same,Activity,[7],28.9%
same,GI50,[22],73 nM
same,GI50,[1],280 nM
same,Activity,[8],44.6%
same,Activity,[9],54.4%
same,GI50,[23],260 nM
same,Activity,[10],7.1%
same,IC50,[24],1900 nM
same,IC50,[25],4.6 µM
same,GI50,[2],96 nM
same,Activity,[11],39.7%
same,GI50,[26],92 nM
same,Activity,[12],39.8%
same,GI50,[3],35 nM
same,Activity,[14],5.9%
same,Activity,[15],55.6%
same,Activity,[16],0.84%
same,Activity,[17],37.3%
same,GI50,[4],86 nM
same,IC50,[27],1500 nM
same,Activity,[18],14%
same,Activity,[20],0.39%
OC[C@H]1O[C@@H](n2cc(F)c3c(-c4ccco4)ncnc32)[C@H](O)[C@@H]1O,GI50,[21],5 nM
same,GI50,[22],110 nM
same,GI50,[1],4300 nM
same,GI50,[23],180 nM
same,IC50,[24],1400 nM
same,IC50,[25],8 µM
same,GI50,[2],75 nM
same,GI50,[26],39 nM
same,GI50,[3],110 nM
same,GI50,[4],57 nM
same,IC50,[27],1200 nM
OC[C@H]1O[C@@H](n2ccc3c(-c4cccs4)ncnc32)[C@H](O)[C@@H]1O,Activity,[5],55%
same,GI50,[21],9 nM
same,Activity,[6],3.5%
same,Activity,[7],38.3%
same,GI50,[22],45 nM
same,GI50,[1],430 nM
same,Activity,[8],55.5%
same,Activity,[9],47%
same,GI50,[23],100 nM
same,Activity,[10],12.2%
same,IC50,[24],290 nM
same,IC50,[25],8.8 µM
same,GI50,[2],33 nM
same,Activity,[11],47%
same,GI50,[26],49 nM
same,Activity,[12],13.7%
same,GI50,[3],23 nM
same,Activity,[14],6%
same,Activity,[15],45.5%
same,Activity,[16],0.87%
same,Activity,[17],42.2%
same,GI50,[4],78 nM
same,IC50,[27],1200 nM
same,Activity,[18],28.5%
same,Activity,[20],0.44%
